Assay results from ChEMBL document CHEMBL5712070, “Discovery of a chemical probe for the L3MBTL3 methyllysine reader domain” (Nat Chem Biol, 2013).
Active and inactive are the calls of the source. No cut-off for these calls is given here.

Key:
[1] = molecular target: T1, Lethal(3)malignant brain tumor-like protein 3 (Homo sapiens, UniProt Q96JM7); assay: Binding affinity to GFP-tagged full length L3MBTL3 (unknown origin) assessed as diffusion coefficient at 0.1 uM (reference value: 0.037549815 um2/s)
T1 sequence (Q96JM7 whole entry): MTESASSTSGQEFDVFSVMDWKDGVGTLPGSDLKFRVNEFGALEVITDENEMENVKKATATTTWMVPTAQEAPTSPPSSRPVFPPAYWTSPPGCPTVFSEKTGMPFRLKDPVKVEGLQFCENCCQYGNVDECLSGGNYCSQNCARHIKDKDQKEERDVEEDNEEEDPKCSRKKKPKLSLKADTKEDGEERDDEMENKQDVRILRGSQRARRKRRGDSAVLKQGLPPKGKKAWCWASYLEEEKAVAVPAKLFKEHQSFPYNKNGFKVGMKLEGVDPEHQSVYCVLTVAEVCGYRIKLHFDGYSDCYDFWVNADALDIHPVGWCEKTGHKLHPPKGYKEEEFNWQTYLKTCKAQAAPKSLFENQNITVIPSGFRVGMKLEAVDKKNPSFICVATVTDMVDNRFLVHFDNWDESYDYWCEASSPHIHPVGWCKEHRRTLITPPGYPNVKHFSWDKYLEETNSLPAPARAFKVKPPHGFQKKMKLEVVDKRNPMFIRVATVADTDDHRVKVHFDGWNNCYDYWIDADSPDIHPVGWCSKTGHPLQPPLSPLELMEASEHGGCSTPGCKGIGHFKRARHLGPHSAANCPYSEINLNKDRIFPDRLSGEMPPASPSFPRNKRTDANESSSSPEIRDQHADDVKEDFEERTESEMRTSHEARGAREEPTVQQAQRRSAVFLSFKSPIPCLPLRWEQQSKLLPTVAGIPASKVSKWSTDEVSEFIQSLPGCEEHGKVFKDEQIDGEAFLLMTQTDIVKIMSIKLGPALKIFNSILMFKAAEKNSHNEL

[2] = molecular target: Muscarinic acetylcholine receptor M2 (Homo sapiens) (UniProt P08172); assay: Agonist activity at human M2 receptor; type: functional
[3] = molecular target: T2, Lethal(3)malignant brain tumor-like protein 3 (Homo sapiens) (UniProt Q96JM7); settings: dose 0.5 µM
T2 sequence (whole entry): T1 sequence (Q96JM7 whole entry)

[4] = molecular target: T3, Muscarinic acetylcholine receptor M2 (Homo sapiens, UniProt P08172); assay: Antagonist activity at human M2 receptor assessed as reduction in acetylcholine-induced response by Schild analysis; type: functional; settings: read-out: pA2 (converted)
[5] = molecular target: Muscarinic acetylcholine receptor M1 (Homo sapiens) (UniProt P11229); assay: Agonist activity at human M1 receptor; type: functional
[6] = molecular target: Muscarinic acetylcholine receptor M5 (Homo sapiens, UniProt P08912); assay: Inhibition of M5 receptor (unknown origin) by radioligand binding assay
[7] = molecular target: T1, Lethal(3)malignant brain tumor-like protein 3; assay: Binding affinity to GFP-3MBT tagged L3MBTL3 (unknown origin) assessed as diffusion coefficient at 1 uM (reference value: 0.1272 um2/s)
[8] = molecular target: T3, Muscarinic acetylcholine receptor M2; assay: Inhibition of M2 receptor (unknown origin) by radioligand binding assay
In short: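 Radioligand competition binding; the value is reported as a Ki.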

[9] = molecular target: T1, Lethal(3)malignant brain tumor-like protein 3; assay: Binding affinity to GFP-tagged full length L3MBTL3 (unknown origin) assessed as diffusion coefficient at 0.01 uM (reference value: 0.037549815 um2/s)
[10] = molecular target: Muscarinic acetylcholine receptor M4 (Homo sapiens, UniProt P08173); assay: Inhibition of M4 receptor (unknown origin) by radioligand binding assay
[11] = molecular target: T1, Lethal(3)malignant brain tumor-like protein 3; assay: Binding affinity to GFP-3MBT tagged L3MBTL3 (unknown origin) assessed as diffusion coefficient at 0.5 uM (reference value: 0.1272 um2/s)

T3 sequence (P08172 whole entry): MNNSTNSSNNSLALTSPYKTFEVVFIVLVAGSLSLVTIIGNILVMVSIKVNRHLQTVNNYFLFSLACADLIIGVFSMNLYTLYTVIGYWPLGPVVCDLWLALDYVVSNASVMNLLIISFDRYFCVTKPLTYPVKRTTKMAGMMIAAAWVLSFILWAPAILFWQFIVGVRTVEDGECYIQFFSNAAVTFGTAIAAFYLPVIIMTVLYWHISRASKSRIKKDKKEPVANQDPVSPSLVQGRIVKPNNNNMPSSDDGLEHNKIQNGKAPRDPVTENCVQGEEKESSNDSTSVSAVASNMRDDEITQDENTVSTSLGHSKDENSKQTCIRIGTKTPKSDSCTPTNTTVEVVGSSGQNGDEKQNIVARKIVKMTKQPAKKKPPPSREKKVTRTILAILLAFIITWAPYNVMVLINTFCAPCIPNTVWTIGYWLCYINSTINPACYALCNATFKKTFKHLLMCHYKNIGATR
Muscarinic acetylcholine receptor M5, sequence (P08912 whole entry, the tested form may be a part): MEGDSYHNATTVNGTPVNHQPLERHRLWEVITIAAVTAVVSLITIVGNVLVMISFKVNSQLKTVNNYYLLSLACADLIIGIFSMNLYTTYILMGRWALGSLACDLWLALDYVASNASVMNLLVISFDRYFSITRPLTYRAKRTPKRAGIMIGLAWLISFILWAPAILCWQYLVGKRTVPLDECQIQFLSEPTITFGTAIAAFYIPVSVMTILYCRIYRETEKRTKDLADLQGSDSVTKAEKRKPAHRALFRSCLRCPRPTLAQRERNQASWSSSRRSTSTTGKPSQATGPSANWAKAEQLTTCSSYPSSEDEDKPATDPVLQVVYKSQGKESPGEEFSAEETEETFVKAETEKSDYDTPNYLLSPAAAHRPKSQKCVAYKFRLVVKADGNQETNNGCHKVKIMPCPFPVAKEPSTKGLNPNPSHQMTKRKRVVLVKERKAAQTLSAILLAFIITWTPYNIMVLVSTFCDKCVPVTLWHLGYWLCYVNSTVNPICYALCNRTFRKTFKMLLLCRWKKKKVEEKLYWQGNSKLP
Muscarinic acetylcholine receptor M4, sequence (P08173 whole entry, the tested form may be a part): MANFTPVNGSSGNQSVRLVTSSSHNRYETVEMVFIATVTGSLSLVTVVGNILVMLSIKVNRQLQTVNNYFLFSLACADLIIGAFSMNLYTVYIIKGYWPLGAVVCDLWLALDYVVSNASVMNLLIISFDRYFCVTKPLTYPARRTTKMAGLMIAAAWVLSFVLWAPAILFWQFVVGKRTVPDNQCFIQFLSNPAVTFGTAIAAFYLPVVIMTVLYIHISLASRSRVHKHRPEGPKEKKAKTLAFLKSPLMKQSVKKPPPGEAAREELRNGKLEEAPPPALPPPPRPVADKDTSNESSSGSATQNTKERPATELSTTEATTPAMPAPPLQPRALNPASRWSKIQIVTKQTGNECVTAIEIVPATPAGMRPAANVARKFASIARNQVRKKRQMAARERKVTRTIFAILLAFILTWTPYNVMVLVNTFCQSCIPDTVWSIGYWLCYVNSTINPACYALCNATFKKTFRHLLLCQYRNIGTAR
Muscarinic acetylcholine receptor M2 (Homo sapiens), sequence (P08172 whole entry): as the sequence (P08172 whole entry) above
Muscarinic acetylcholine receptor M1 (Homo sapiens), sequence (P11229 whole entry): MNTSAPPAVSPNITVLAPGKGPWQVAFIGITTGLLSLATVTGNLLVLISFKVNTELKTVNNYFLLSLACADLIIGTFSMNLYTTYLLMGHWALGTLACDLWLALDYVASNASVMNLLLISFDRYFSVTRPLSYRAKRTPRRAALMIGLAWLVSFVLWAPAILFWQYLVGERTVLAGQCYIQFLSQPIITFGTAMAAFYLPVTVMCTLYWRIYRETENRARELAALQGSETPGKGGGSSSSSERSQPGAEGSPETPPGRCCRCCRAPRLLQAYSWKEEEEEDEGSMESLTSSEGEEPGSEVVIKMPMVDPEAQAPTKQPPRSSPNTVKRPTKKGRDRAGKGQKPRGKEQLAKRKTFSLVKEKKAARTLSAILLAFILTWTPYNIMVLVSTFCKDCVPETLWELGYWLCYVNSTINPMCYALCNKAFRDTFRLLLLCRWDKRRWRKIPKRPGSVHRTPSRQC

SMILES: O=C(c1ccc(C(=O)N2CCC(N3CCCC3)CC2)c(Nc2ccccc2)c1)N1CCC(N2CCCC2)CC1
- Diffusion coefficient [1]: 0.05 um2/s
- Activity [2]: inactive
- T1/2 [3]: 20.3 s
- Kb [4]: 24.5 nM
- Activity [5]: inactive
- Ki [6]: 4300 nM
- Diffusion coefficient [7]: 0.284 um2/s
- Ki [8]: 72 nM
- Diffusion coefficient [9]: 0.043 um2/s
- Ki [10]: 400 nM
- Diffusion coefficient [11]: 0.297 um2/s
